Published values pooled from the literature.
Lines come from different studies, so protocols differ.
Observed: cell growth or viability

SMILES	cell line	technique	concentration	time	measurement	result
CCC(=CCc1c(O)cc2c(c1O)C(=O)C[C@H](c1ccccc1O)O2)CC	HeLa	MTT	120 µM	48 h	inhibition	81.5%
CCOC(=O)c1cc(-c2ccc(OCC)cc2)oc1-c1ccc(Cl)cc1	U2OS	MTT	–	48 h	EC50	190 µM
C[C@H](Nc1ccc2c(c1)OCCn1cc(N3C(=O)OC[C@H]3C(F)F)nc1-2)C(N)=O	Detroit 562	ATP luminescence	–	5 days	EC50	0.0831 µM
N#CSCc1cc(=O)oc2cc(O)ccc12	HeLa	SRB	–	–	GI50	3.7 µM
CCOc1ccc(C(=O)CC(SCc2ccc(Cl)cc2)C(=O)O)cc1 (stereo not shown)	U2OS	MTT	–	48 h	EC50	130 µM
CCC(=CCc1c(O)cc2c(c1O)C(=O)CC(c1ccc(O)cc1)O2)CC (stereo in doubt)	HeLa	MTT	0.781 µM	48 h	inhibition	0.607%
O=c1[nH]cc(F)c(=O)[nH]1	HeLa	SRB	–	–	GI50	4.4 µM
CCOc1ccc(-c2cc(C(=O)O)c(-c3ccc(Cl)cc3)o2)cc1	SK-MEL-2	MTT	–	48 h	EC50	72 µM
Cc1cc(=O)oc2cc(OCCCCSC#N)ccc12	HeLa	SRB	–	–	GI50	1.9 µM
Cc1nc(Nc2ncc(C(=O)Nc3c(C)cccc3Cl)s2)cc(N2CC[C@H](O)C2)n1	SU-DHL-6	ATP luminescence	10 µM	72 h	inhibition	97%
